# Results from different studies.
# MMP7: Matrilysin (MMP7, Homo sapiens, UniProt P09237)
Structure (SMILES),target,test,conditions,quantity,value
N=C(N)c1ccc2cc(OC(=O)c3ccc(N=C(N)N)cc3)ccc2c1,MMP7,"enzyme activity, inhibitor",10 µM,inhibition,5%
COc1ncccc1-c1cnn2ccc(N3CCN(C(=O)OC(C)C)CC3)nc12,"Phosphatidylinositol 4-phosphate 5-kinase type-1 gamma (PIP5K1C, Homo sapiens, UniProt O60331)","binding, competition with immobilised ligand",1 µM,remaining binding,53%
CCOC(=O)c1ccc(OC(=O)CCCCCNC(=N)N)cc1,MMP7,"enzyme activity, inhibitor",10 µM,inhibition,3%
C#Cc1n[nH]c2c(-c3cn([C@@H](C)c4ccccn4)c(=O)[nH]c3=O)cc(F)cc12,"Tyrosine-protein kinase receptor UFO (AXL, Homo sapiens, UniProt P30530)","enzyme activity, inhibitor",0.1 µM,inhibition,13.4%
Cc1nn(C)cc1-c1nc2c(N3CCN(Cc4ccc(Cl)cc4)CC3)c(Cl)cnc2[nH]1,"Serine/threonine-protein kinase 32A (STK32A, Homo sapiens, UniProt Q8WU08)","binding, competition with immobilised ligand",1 µM,remaining binding,100%
Cc1cc(=O)oc2cc(NC(=O)[C@H](CCCNC(=N)N)NC(=O)[C@H](CCCNC(=N)N)NC(=O)[C@@H](NC(=O)[C@H](CCCNC(=N)N)NC(=O)OC(C)(C)C)C(C)C)ccc12,"Furin (FURIN, Homo sapiens, UniProt P09958)","enzyme activity, substrate, fluorescence",,Km,44.6 µM
O=c1ccc2ccc3occc3c2o1,"Aldehyde dehydrogenase 1A1 (ALDH1A1, Homo sapiens, UniProt P00352)","enzyme activity, inhibitor, absorbance",10 µM,activity vs control,61%
Nc1ncc(-c2nc(N3CCOCC3)nc(N3CCOCC3)n2)c(C(F)F)n1,"Serine/threonine-protein kinase 17B (STK17B, Homo sapiens, UniProt O94768)","binding, competition with immobilised ligand",10 µM,remaining binding,85%
